Laboratory results published in ChEMBL document CHEMBL5724801, “EUbOPEN Chemogenomics Library - Multiplex” (2024).
“And” between values parts separate entries of the source, which are not always exact repeats. Identical values can stand only once.

Assays:
HEK-293T = experiment: Multiplex assay against HEK293T; format: toxicity, cell-based; details: human
Method in brief: (§1)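 Cells were classed with CellPathfinder machine-learning gating, first as Hoechst high-intensity objects or normal cells, then (normal cells) as healthy, pyknosed or fragmented nuclei, and finally (pyknosed cells) as mitotic or apoptotic. Staining of live cells at seeding used Hoechst33342, BioTracker Green Microtubule Cytoskeleton Dye, MitoTracker Red and Annexin V Alexa Fluor 680, with imaging on a CQ1 microscope at 37°C and 5% CO2 after compound addition. Tubulin, mitochondrial-mass and membrane-permeability phenotypes are per cents of healthy-nucleus cells.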

U2OS = experiment: Multiplex assay against U2OS; format: toxicity, cell-based; details: human; method in brief: as §1
[1] = 24 h, 1 µM, compound concentration 1 uM
[2] = 24 h, 10 µM, compound concentration 10 uM
[3] = 48 h, 1 µM, compound concentration 1 uM
[4] = 48 h, 10 µM, compound concentration 10 uM
[5] = 12 h, 1 µM, compound concentration 1 uM
[6] = 12 h, 10 µM, compound concentration 10 uM

SMILES: O=C(NCCO)c1cccc(-c2cc(Nc3ccc(OC(F)(F)F)cc3)ncn2)c1
- Total Cell Count (HEK-293T; [1]): 538 and 331
- Population Apoptotic (%) (HEK-293T; [2]): 39% and 50%
- Population Fragmented Nuclei (%) (HEK-293T; [2]): 5% and 6%
- Population Healthy Nuclei (%) (HEK-293T; [2]): 80% and 77%
- Population Hoechst High Intensity Objects (%) (HEK-293T; [2]): 7% and 14%
- Population Membrane Permeable-Phenotype (%) (HEK-293T; [2]): 0%
- Population Mitochondria Different-Phenotype (%) (HEK-293T; [2]): 61% and 56%
- Population Mitotic Cells (%) (HEK-293T; [2]): 60% and 50%
- Population Normal (%) (HEK-293T; [2]): 92% and 85%
- Population Pyknosed Nuclei (%) (HEK-293T; [2]): 14% and 15%
- Population Tubulin-Different-Phenotype (%) (HEK-293T; [2]): 38% and 22%
- Total Cell Count (HEK-293T; [2]): 447 and 354
- Population Apoptotic (%) (HEK-293T; [3]): 17% and 37%
- Population Fragmented Nuclei (%) (HEK-293T; [3]): 12% and 9%
- Population Healthy Nuclei (%) (HEK-293T; [3]): 80% and 79%
- Population Hoechst High Intensity Objects (%) (HEK-293T; [3]): 3% and 5%
- Population Membrane Permeable-Phenotype (%) (HEK-293T; [3]): 2% and 0%
- Population Mitochondria Different-Phenotype (%) (HEK-293T; [3]): 17% and 23%
- Population Mitotic Cells (%) (HEK-293T; [3]): 82% and 62%
- Population Normal (%) (HEK-293T; [3]): 96% and 94%
- Population Pyknosed Nuclei (%) (HEK-293T; [3]): 7% and 10%
- Population Tubulin-Different-Phenotype (%) (HEK-293T; [3]): 13% and 9%
- Total Cell Count (HEK-293T; [3]): 897 and 476
- Population Apoptotic (%) (HEK-293T; [4]): 41% and 58%
- Population Fragmented Nuclei (%) (HEK-293T; [4]): 10% and 16%
- Population Healthy Nuclei (%) (HEK-293T; [4]): 79% and 72%
- Population Hoechst High Intensity Objects (%) (HEK-293T; [4]): 8% and 17%
- Population Membrane Permeable-Phenotype (%) (HEK-293T; [4]): 1% and 0%
- Population Mitochondria Different-Phenotype (%) (HEK-293T; [4]): 36%
- Population Mitotic Cells (%) (HEK-293T; [4]): 58% and 41%
- Population Normal (%) (HEK-293T; [4]): 91% and 82%
- Population Pyknosed Nuclei (%) (HEK-293T; [4]): 10% and 11%
- Population Tubulin-Different-Phenotype (%) (HEK-293T; [4]): 18% and 13%
- Total Cell Count (HEK-293T; [4]): 595 and 504
- Population Apoptotic (%) (U2OS; [5]): 64% and 84%
- Population Fragmented Nuclei (%) (U2OS; [5]): 13% and 15%
- Population Healthy Nuclei (%) (U2OS; [5]): 72% and 73%
- Population Hoechst High Intensity Objects (%) (U2OS; [5]): 1%
- Population Membrane Permeable-Phenotype (%) (U2OS; [5]): 3% and 4%
- Population Mitochondria Different-Phenotype (%) (U2OS; [5]): 3%
- Population Mitotic Cells (%) (U2OS; [5]): 35% and 15%
- Population Normal (%) (U2OS; [5]): 98%
- Population Pyknosed Nuclei (%) (U2OS; [5]): 13% and 10%
- Population Tubulin-Different-Phenotype (%) (U2OS; [5]): 1% and 4%
- Total Cell Count (U2OS; [5]): 213 and 128
- Population Apoptotic (%) (U2OS; [6]): 84% and 100%
- Population Fragmented Nuclei (%) (U2OS; [6]): 21% and 20%
- Population Healthy Nuclei (%) (U2OS; [6]): 66% and 68%
- Population Hoechst High Intensity Objects (%) (U2OS; [6]): 4% and 2%
- Population Membrane Permeable-Phenotype (%) (U2OS; [6]): 9%
- Population Mitochondria Different-Phenotype (%) (U2OS; [6]): 7% and 15%
- Population Mitotic Cells (%) (U2OS; [6]): 15% and 0%
- Population Normal (%) (U2OS; [6]): 95% and 97%
- Population Pyknosed Nuclei (%) (U2OS; [6]): 12%
- Population Tubulin-Different-Phenotype (%) (U2OS; [6]): 6% and 3%
- Population Apoptotic (%) (U2OS; [1]): 70% and 86%
- Population Fragmented Nuclei (%) (U2OS; [1]): 16% and 20%
- Population Healthy Nuclei (%) (U2OS; [1]): 73% and 69%
- Population Hoechst High Intensity Objects (%) (U2OS; [1]): 1%
- Population Membrane Permeable-Phenotype (%) (U2OS; [1]): 3% and 7%
- Population Mitochondria Different-Phenotype (%) (U2OS; [1]): 3% and 5%
- Population Mitotic Cells (%) (U2OS; [1]): 29% and 13%
- Population Normal (%) (U2OS; [1]): 98%
- Population Pyknosed Nuclei (%) (U2OS; [1]): 9%
- Population Tubulin-Different-Phenotype (%) (U2OS; [1]): 2% and 4%
- Total Cell Count (U2OS; [1]): 256 and 156
- Population Apoptotic (%) (U2OS; [2]): 82% and 100%
- Population Fragmented Nuclei (%) (U2OS; [2]): 22% and 15%
- Population Healthy Nuclei (%) (U2OS; [2]): 64% and 78%
- Population Hoechst High Intensity Objects (%) (U2OS; [2]): 4% and 1%
- Population Membrane Permeable-Phenotype (%) (U2OS; [2]): 6% and 12%
- Population Mitochondria Different-Phenotype (%) (U2OS; [2]): 3% and 13%
- Population Mitotic Cells (%) (U2OS; [2]): 17% and 0%
- Population Normal (%) (U2OS; [2]): 95% and 98%
- Population Pyknosed Nuclei (%) (U2OS; [2]): 12% and 5%
- Population Tubulin-Different-Phenotype (%) (U2OS; [2]): 1% and 4%
- Population Apoptotic (%) (U2OS; [3]): 88% and 96%
- Population Fragmented Nuclei (%) (U2OS; [3]): 15% and 20%
- Population Healthy Nuclei (%) (U2OS; [3]): 75% and 65%
- Population Hoechst High Intensity Objects (%) (U2OS; [3]): 2%
- Population Membrane Permeable-Phenotype (%) (U2OS; [3]): 6% and 9%
- Population Mitochondria Different-Phenotype (%) (U2OS; [3]): 3% and 4%
- Population Mitotic Cells (%) (U2OS; [3]): 11% and 3%
- Population Normal (%) (U2OS; [3]): 97%
- Population Pyknosed Nuclei (%) (U2OS; [3]): 8% and 14%
- Population Tubulin-Different-Phenotype (%) (U2OS; [3]): 4% and 6%
- Total Cell Count (U2OS; [3]): 417 and 206
- Population Apoptotic (%) (U2OS; [4]): 92% and 91%
- Population Fragmented Nuclei (%) (U2OS; [4]): 18% and 26%
- Population Healthy Nuclei (%) (U2OS; [4]): 72% and 64%
- Population Hoechst High Intensity Objects (%) (U2OS; [4]): 3% and 2%
- Population Membrane Permeable-Phenotype (%) (U2OS; [4]): 8% and 5%
- Population Mitochondria Different-Phenotype (%) (U2OS; [4]): 3% and 7%
- Population Mitotic Cells (%) (U2OS; [4]): 7% and 8%
- Population Normal (%) (U2OS; [4]): 96% and 97%
- Population Pyknosed Nuclei (%) (U2OS; [4]): 9% and 8%
- Population Tubulin-Different-Phenotype (%) (U2OS; [4]): 6% and 1%
